Measured values published in ChEMBL document CHEMBL3351294, “Discovery of a selective, substrate-competitive inhibitor of the lysine methyltransferase SETD8” (J Med Chem, 2014).

Tests used:
[1] = target: T1, Histone-lysine N-methyltransferase EHMT2 (Homo sapiens, UniProt Q96KQ7); test: Inhibition of G9a (unknown origin) assessed as incorporation of tritium-labeled methyl group to lysine or arginine residues of peptide substrate by radioactive assay
T1 sequence (Q96KQ7 whole entry): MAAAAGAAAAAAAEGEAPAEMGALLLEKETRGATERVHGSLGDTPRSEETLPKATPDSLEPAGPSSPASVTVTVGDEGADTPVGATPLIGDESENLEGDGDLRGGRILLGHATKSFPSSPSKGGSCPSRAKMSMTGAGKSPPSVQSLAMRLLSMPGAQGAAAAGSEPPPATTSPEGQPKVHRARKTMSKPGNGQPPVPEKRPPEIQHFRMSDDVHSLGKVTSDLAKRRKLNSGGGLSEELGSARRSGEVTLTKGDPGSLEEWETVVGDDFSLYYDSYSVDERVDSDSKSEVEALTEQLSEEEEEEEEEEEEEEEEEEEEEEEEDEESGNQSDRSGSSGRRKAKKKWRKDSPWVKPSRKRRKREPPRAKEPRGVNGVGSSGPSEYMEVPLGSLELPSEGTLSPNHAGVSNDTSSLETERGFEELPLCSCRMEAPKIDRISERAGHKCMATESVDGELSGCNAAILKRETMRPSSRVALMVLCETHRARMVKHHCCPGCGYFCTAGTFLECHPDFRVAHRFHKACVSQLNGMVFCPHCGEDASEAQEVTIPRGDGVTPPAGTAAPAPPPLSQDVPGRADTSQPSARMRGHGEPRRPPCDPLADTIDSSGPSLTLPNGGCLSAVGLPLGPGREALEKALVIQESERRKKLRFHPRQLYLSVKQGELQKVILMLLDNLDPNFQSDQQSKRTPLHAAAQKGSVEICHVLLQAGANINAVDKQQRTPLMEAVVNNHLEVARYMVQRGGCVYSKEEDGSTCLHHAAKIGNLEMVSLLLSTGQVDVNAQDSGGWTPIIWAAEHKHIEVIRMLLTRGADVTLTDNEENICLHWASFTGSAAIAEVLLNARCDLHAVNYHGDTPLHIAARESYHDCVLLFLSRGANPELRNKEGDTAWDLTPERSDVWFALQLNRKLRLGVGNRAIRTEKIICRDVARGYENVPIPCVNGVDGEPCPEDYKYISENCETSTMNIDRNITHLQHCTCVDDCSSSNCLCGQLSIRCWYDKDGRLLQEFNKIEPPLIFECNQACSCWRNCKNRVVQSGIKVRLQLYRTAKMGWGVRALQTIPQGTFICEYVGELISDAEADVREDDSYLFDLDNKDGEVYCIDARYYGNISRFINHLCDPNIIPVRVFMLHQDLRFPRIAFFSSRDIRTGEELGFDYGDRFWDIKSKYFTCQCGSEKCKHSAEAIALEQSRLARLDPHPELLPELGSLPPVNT
Outline: (§1)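 Enzymes (PRMT5 as PRMT5-MEP50 complex, MLL1 as MLL1 complex) in 20 μL reactions with 3H-SAM and substrates near each enzyme's Km; compound at 100 nM to 100 μM. Stopped with 7.5 M guanidine HCl, diluted in 20 mM Tris pH 8.0, incubated 1 h on streptavidin FlashPlate, read as CPM. No-compound CPM was 100% activity; no-enzyme CPM was 0% background.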

[2] = target: Histone-lysine N-methyltransferase SETDB1 (Homo sapiens, UniProt Q15047); test: Inhibition of SETDB1 (unknown origin) assessed as incorporation of tritium-labeled methyl group to lysine or arginine residues of peptide substrate by radioactive assay; outline: as §1
[3] = target: T2, Histone-lysine N-methyltransferase EHMT1 (Homo sapiens, UniProt Q9H9B1); test: Inhibition of GLP (unknown origin) assessed as incorporation of tritium-labeled methyl group to lysine or arginine residues of peptide substrate by radioactive assay; outline: as §1
T2 sequence (Q9H9B1 whole entry): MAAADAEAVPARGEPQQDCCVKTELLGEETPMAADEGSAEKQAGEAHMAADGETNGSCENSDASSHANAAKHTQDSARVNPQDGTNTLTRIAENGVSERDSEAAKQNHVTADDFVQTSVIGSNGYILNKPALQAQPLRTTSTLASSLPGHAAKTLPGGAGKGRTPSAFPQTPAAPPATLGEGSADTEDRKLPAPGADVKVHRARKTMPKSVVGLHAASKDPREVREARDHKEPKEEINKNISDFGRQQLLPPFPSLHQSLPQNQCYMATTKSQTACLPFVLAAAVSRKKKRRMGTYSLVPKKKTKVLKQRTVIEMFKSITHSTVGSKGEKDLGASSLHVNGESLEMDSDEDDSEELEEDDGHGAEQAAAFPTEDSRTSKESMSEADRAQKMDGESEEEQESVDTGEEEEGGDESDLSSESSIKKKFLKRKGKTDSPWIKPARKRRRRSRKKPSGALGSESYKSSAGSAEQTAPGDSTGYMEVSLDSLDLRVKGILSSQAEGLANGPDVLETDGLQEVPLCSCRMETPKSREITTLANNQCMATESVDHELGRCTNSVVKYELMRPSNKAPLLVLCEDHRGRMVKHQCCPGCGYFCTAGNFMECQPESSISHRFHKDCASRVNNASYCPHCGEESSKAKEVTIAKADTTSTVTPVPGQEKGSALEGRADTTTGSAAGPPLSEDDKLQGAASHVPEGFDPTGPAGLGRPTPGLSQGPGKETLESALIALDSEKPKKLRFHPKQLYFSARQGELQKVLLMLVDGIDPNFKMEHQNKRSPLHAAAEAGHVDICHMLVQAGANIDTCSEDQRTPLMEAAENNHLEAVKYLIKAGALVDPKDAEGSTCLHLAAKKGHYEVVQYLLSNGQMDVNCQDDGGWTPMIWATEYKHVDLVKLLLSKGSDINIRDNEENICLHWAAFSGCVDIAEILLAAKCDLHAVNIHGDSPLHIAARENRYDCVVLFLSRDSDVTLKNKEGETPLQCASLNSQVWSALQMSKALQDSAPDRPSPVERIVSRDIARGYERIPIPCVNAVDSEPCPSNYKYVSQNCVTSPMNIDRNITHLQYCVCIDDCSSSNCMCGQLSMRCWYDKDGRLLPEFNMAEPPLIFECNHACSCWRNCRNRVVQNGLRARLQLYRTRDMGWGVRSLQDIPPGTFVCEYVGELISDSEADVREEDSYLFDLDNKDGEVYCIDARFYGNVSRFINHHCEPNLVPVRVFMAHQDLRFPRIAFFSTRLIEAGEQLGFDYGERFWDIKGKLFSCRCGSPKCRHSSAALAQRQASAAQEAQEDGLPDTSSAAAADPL

[4] = target: Histone-lysine N-methyltransferase SUV39H2 (Homo sapiens, UniProt Q9H5I1); test: Inhibition of SUV39H2 (unknown origin) assessed as incorporation of tritium-labeled methyl group to lysine or arginine residues of peptide substrate by radioactive assay; outline: as §1
[5] = target: T3, Histone-lysine N-methyltransferase SETD7 (Homo sapiens, UniProt Q8WTS6); test: Inhibition of SETD7 (unknown origin) assessed as incorporation of tritium-labeled methyl group to lysine or arginine residues of peptide substrate by radioactive assay; outline: as §1
T3 sequence (Q8WTS6 whole entry): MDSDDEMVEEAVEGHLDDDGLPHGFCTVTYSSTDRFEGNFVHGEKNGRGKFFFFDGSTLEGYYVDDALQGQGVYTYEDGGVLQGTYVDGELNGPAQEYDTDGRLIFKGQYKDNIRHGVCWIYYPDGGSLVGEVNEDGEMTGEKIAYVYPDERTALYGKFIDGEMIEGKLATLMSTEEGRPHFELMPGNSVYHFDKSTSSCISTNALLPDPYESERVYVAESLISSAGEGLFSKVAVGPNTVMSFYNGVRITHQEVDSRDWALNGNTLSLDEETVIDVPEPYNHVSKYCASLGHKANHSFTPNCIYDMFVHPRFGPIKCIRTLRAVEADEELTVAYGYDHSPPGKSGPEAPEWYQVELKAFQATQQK

[6] = target: Protein arginine N-methyltransferase 3 (Homo sapiens, UniProt O60678); test: Inhibition of PRMT3 (unknown origin) assessed as incorporation of tritium-labeled methyl group to lysine or arginine residues of peptide substrate by radioactive assay; outline: as §1
[7] = target: Protein arginine N-methyltransferase 5 (Homo sapiens, UniProt O14744); test: Inhibition of PRMT5 (unknown origin) assessed as incorporation of tritium-labeled methyl group to lysine or arginine residues of peptide substrate by radioactive assay; outline: as §1
[8] = target: Protein arginine N-methyltransferase 1 (Homo sapiens, UniProt Q99873); test: Inhibition of PRMT1 (unknown origin) assessed as incorporation of tritium-labeled methyl group to lysine or arginine residues of peptide substrate by radioactive assay; outline: as §1
[9] = target: Histone-lysine N-methyltransferase KMT5B (Homo sapiens, UniProt Q4FZB7); test: Inhibition of SUV420H1 (unknown origin) assessed as incorporation of tritium-labeled methyl group to lysine or arginine residues of peptide substrate by radioactive assay; outline: as §1
[10] = target: Histone-lysine N-methyltransferase KMT5C (Homo sapiens, UniProt Q86Y97); test: Inhibition of SUV420H2 (unknown origin) assessed as incorporation of tritium-labeled methyl group to lysine or arginine residues of peptide substrate by radioactive assay; outline: as §1
[11] = target: N-lysine methyltransferase SMYD2 (Homo sapiens, UniProt Q9NRG4); test: Inhibition of SMYD2 (unknown origin) assessed as incorporation of tritium-labeled methyl group to lysine or arginine residues of peptide substrate by radioactive assay; outline: as §1
[12] = target: DNA (cytosine-5)-methyltransferase 1 (Homo sapiens, UniProt P26358); test: Inhibition of DNMT1 (unknown origin) assessed as using dsDNA substrate by radioactive assay
[13] = target: Histone-lysine N-methyltransferase 2A (Homo sapiens, UniProt Q03164); test: Inhibition of MLL1 (unknown origin) assessed as incorporation of tritium-labeled methyl group to lysine or arginine residues of peptide substrate by radioactive assay; outline: as §1
[14] = target: Histone-lysine N-methyltransferase, H3 lysine-79 specific (Homo sapiens, UniProt Q8TEK3); test: Inhibition of DOT1L (unknown origin) by filter-based assay
Outline: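 Filter-format tritium assay: 20 μL reaction with 3H-SAM and substrates near Km, compound at 100 nM to 100 μM, incubated 1 h at room temperature. Precipitated with 10% TCA on filter plates, washed twice with 10% TCA and once with ethanol, scintillant added, CPM counted. No-compound CPM was 100% activity; no-enzyme CPM was 0%.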

[15] = target: T4, N-lysine methyltransferase KMT5A (Homo sapiens, UniProt Q9NQR1)
T4 sequence (Q9NQR1 whole entry): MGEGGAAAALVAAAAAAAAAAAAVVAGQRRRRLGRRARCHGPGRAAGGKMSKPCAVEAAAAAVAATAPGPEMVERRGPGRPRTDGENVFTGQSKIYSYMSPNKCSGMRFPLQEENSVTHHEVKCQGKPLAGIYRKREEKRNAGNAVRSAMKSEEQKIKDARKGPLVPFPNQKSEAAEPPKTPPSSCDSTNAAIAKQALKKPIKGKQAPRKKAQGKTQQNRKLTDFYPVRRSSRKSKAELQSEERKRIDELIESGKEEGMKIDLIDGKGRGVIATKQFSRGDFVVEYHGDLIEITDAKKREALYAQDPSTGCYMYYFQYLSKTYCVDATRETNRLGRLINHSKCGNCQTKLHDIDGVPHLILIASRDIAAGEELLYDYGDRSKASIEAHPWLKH

[16] = target: T4, N-lysine methyltransferase KMT5A; remark: listed apart in the source

Measured: IC50

Chain of Histone-lysine N-methyltransferase 2A (Q03164 1-2718 limits assumed): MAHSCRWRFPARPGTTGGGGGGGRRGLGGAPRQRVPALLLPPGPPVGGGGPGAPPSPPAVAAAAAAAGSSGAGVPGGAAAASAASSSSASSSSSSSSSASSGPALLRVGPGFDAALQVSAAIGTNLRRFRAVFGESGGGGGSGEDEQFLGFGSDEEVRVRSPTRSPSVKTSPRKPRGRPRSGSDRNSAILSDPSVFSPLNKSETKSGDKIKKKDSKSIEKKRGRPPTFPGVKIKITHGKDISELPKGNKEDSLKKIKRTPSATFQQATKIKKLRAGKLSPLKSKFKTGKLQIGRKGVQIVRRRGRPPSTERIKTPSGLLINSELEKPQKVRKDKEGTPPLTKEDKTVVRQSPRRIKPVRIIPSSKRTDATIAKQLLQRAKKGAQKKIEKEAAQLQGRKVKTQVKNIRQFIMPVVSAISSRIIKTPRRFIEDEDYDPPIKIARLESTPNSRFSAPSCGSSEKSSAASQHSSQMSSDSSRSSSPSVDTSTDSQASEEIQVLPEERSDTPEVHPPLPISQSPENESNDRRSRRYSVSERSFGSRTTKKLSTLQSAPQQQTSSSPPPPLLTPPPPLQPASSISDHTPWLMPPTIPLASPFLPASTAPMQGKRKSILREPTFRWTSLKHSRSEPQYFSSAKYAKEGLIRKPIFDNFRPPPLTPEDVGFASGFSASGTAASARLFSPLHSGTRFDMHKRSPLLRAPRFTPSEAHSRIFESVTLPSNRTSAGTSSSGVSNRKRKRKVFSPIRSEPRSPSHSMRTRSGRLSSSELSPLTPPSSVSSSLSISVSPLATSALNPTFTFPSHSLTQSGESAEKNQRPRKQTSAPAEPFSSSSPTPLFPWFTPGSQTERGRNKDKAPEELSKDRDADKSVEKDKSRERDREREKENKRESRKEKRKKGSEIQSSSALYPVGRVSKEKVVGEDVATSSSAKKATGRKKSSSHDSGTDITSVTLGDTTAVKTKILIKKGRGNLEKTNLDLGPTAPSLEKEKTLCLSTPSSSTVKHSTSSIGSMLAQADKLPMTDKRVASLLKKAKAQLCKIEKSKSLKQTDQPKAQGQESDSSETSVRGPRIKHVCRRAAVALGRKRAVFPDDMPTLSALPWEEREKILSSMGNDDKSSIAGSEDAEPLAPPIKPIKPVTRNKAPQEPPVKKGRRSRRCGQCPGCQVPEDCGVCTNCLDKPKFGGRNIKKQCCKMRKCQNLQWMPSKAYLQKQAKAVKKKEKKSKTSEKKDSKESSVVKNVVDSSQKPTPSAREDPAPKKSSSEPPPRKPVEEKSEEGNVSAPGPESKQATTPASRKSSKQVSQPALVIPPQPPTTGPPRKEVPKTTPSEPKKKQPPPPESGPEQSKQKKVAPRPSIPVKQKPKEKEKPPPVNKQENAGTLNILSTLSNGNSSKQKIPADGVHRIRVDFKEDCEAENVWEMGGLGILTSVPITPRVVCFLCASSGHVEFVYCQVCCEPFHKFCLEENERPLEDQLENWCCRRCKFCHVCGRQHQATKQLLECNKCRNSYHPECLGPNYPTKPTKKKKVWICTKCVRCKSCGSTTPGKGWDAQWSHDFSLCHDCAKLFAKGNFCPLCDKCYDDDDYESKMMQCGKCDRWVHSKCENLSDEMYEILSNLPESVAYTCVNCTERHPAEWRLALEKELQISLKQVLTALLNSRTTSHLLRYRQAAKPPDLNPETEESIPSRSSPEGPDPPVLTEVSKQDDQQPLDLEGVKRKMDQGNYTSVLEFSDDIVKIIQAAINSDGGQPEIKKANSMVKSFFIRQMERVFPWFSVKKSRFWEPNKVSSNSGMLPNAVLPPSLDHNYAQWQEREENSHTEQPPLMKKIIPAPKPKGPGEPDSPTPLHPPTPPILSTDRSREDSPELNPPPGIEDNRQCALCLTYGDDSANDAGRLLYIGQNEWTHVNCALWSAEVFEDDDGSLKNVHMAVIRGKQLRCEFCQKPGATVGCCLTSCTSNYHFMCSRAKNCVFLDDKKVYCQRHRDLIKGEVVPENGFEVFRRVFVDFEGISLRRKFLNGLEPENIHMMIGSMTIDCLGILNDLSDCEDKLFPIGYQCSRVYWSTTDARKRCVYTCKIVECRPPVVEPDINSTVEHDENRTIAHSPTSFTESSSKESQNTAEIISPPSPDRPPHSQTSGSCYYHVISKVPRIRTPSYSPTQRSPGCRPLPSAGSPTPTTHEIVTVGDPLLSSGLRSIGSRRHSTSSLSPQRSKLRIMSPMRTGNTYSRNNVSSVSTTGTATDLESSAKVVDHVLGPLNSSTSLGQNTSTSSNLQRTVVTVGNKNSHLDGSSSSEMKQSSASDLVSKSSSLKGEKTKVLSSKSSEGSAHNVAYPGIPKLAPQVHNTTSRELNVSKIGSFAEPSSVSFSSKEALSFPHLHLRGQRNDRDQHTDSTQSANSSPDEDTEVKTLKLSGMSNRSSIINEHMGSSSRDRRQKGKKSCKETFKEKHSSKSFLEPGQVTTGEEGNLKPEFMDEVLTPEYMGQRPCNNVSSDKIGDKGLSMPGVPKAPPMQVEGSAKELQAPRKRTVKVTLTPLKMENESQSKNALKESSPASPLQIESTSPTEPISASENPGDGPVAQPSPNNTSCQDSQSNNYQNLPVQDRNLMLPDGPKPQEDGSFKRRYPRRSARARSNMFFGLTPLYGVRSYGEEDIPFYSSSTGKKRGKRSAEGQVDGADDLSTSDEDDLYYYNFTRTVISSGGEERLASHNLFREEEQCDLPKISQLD
Chain of Histone-lysine N-methyltransferase 2A (Q03164 2719-3969 limits assumed): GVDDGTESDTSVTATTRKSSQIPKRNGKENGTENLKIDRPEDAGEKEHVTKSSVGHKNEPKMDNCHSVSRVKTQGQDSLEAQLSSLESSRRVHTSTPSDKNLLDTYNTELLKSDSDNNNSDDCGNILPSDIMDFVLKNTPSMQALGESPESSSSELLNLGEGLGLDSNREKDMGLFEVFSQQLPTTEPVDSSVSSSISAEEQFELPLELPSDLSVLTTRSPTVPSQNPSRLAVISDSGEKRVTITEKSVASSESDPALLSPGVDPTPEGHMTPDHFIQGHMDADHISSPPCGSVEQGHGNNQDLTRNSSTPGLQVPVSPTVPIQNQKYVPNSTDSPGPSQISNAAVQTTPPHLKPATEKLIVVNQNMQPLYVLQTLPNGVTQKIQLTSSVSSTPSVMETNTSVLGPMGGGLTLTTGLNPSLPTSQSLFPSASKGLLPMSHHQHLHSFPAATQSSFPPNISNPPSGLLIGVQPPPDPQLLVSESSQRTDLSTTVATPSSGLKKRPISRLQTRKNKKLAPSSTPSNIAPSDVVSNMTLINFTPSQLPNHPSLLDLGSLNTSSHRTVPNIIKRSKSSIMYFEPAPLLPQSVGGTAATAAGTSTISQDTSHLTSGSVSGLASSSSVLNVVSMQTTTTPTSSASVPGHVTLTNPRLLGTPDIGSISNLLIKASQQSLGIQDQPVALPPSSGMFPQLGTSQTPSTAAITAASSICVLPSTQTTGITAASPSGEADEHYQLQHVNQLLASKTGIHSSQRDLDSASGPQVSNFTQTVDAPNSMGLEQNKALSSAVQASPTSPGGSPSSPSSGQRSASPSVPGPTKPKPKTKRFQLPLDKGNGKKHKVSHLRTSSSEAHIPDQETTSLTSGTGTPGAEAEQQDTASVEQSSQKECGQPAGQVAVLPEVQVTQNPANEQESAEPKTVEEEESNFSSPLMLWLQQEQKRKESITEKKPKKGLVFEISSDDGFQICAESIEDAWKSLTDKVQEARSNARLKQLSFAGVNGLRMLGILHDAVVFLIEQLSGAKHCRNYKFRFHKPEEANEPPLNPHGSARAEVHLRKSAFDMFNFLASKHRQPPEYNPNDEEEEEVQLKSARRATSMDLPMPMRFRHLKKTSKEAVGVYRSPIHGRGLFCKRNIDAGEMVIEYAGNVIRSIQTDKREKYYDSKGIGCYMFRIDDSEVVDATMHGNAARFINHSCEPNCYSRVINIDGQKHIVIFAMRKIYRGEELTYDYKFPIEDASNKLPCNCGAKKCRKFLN
Chain of Histone-lysine N-methyltransferase SUV39H2 (Q9H5I1 whole entry): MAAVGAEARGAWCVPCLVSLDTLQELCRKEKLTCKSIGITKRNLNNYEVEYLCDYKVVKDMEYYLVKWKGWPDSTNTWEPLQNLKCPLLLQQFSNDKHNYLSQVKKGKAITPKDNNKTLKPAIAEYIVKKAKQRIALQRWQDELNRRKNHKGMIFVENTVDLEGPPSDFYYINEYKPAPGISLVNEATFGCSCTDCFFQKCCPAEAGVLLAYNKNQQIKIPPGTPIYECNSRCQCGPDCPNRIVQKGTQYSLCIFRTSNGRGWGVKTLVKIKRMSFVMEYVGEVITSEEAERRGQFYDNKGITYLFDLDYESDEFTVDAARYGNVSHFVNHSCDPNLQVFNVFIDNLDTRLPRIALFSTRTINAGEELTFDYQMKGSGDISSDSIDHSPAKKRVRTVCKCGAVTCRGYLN
Chain of Protein arginine N-methyltransferase 3 (O60678 whole entry): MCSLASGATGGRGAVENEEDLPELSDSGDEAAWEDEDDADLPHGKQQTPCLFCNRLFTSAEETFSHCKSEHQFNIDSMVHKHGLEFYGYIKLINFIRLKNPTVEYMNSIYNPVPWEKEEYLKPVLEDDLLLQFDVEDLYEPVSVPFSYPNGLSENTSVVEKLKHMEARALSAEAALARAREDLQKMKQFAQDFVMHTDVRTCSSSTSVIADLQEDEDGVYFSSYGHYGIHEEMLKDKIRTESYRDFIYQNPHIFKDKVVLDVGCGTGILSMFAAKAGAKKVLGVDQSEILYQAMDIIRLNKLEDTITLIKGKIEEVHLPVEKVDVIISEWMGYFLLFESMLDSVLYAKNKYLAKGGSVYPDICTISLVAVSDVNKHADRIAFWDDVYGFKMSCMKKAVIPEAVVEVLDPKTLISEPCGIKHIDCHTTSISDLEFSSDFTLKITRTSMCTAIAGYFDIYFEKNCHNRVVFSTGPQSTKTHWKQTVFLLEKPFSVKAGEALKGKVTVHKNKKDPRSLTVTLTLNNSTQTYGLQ

COc1cc2nc(N3CCCC3)nc(NCCCCCN3CCCC3)c2cc1OC
not listed: [15] | [16]
> 100 µM: all other assays above

COc1cc2nc(NC3CCCC3)nc(NCCCCCN3CCCC3)c2cc1OC
> 250 µM: [15]

COc1cc2nc(N3CCCC3)nc(N(C)CCCCCN3CCCC3)c2cc1OC
Not Active: [16]
> 250 µM: [15]

COc1cc2nc(NC3CCCCC3)nc(NCCCCCN3CCCC3)c2cc1OC
> 250 µM: [15]
